One may read the Ki as a dissociation constant, usually derived from enzyme kinetics or from competition with a known ligand. Usually pKi stands for the negative decadic logarithm of the Ki, by convention in mol/L. Low values mean a high Ki, high ones a low Ki.

This is an account of results in ChEMBL document CHEMBL4396879, “Conjugation of Short Peptides to Dibenzodiazepinone-Type Muscarinic Acetylcholine Receptor Ligands Determines M2R Selectivity” (J Med Chem, 2019).

Assay [1] deals with T1, Muscarinic acetylcholine receptor M1 (Homo sapiens, UniProt P11229).
T1 sequence (P11229 whole entry): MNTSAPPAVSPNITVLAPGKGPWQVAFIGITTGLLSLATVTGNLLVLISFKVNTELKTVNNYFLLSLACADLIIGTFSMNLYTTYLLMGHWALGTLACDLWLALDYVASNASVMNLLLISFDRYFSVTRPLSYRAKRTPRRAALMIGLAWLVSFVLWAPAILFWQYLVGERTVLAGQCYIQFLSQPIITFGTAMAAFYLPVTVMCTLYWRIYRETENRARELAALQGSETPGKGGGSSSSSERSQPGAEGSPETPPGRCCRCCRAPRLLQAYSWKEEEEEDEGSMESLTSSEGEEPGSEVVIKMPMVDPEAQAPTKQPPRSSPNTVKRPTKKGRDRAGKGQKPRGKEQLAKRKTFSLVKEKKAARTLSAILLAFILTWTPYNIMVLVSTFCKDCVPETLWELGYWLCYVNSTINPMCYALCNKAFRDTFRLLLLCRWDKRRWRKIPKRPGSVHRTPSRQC
Description: Displacement of [3H]-NMS from human muscarinic M1 receptor expressed in CHO-K1 cells by scintillation counting method. It counts as cell-based. A digest of the protocol:
(§1)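 [3H]NMS competition binding on intact CHO-hMxR cells in L15 medium with 1% BSA, 3 h at 22 ± 1 °C with gentle shaking. [3H]NMS was 0.2 nM (M1, M2, M3), 0.1 nM (M4) or 0.3 nM (M5). […] Cells were lysed in urea/acetic acid/Triton and counted by liquid scintillation. Ki from Cheng-Prusoff. Triplicates, ≥3 experiments.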
On the technique in general: Loss of bound radioactivity is the signal in a displacement assay; it reports binding, not function.

Assay [2] concerns the target Muscarinic acetylcholine receptor M2 and M5 (Homo sapiens) (UniProt P08172+P08912). As to the kind of experiment: Selectivity ratio of Ki for human muscarinic M5 receptor expressed in stable CHO-K1 cells to Ki for human muscarinic M2 receptor expressed in stable CHO-K1 cells. In kind it is cell-based.
Assay [3] deals with T2, Muscarinic acetylcholine receptor M2 (Homo sapiens, UniProt P08172).
T2 sequence (P08172 whole entry): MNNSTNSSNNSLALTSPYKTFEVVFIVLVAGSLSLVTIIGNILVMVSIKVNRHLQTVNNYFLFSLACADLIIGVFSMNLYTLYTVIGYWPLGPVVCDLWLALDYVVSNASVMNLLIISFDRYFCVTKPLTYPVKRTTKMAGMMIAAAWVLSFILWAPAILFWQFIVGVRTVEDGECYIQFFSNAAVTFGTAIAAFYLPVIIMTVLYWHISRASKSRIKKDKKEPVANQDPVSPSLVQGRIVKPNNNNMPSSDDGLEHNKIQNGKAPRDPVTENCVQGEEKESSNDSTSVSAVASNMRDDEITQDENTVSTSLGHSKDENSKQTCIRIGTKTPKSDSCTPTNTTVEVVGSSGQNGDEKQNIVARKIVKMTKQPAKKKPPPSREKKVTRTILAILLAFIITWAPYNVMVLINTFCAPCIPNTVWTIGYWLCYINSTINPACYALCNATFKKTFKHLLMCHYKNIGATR
As to the kind of experiment: Displacement of [3H]-NMS from human muscarinic M2 receptor expressed in CHO-K1 cells by scintillation counting method. In kind it is cell-based. Put shortly:
as §1

The target in assay [4] is T3, Muscarinic acetylcholine receptor M4 (Homo sapiens, UniProt P08173).
T3 sequence (P08173 whole entry): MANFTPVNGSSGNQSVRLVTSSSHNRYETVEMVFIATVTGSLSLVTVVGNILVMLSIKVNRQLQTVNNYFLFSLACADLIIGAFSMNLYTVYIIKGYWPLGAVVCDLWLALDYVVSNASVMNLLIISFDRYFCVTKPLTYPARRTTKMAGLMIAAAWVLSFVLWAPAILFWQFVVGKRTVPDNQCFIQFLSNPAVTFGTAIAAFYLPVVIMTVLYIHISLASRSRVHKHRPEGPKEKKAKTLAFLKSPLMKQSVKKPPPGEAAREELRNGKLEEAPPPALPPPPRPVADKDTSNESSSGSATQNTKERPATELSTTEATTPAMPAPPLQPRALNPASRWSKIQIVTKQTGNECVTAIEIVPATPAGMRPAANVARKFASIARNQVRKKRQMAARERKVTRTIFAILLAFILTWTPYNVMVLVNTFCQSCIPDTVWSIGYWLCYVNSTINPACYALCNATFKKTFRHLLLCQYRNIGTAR
Description: Displacement of [3H]-NMS from human muscarinic M4 receptor expressed in CHO-K1 cells by scintillation counting method. In kind it is cell-based. A digest of the protocol:
as §1

The target in assay [5] is Muscarinic acetylcholine receptors; M2 & M3 (Homo sapiens) (UniProt P20309+P08172). Description: Selectivity ratio of Ki for human muscarinic M3 receptor expressed in stable CHO-K1 cells to Ki for human muscarinic M2 receptor expressed in stable CHO-K1 cells. In kind it is cell-based.
Assay [6] has as its target T4, Muscarinic acetylcholine receptor M5 (Homo sapiens, UniProt P08912).
T4 sequence (P08912 whole entry): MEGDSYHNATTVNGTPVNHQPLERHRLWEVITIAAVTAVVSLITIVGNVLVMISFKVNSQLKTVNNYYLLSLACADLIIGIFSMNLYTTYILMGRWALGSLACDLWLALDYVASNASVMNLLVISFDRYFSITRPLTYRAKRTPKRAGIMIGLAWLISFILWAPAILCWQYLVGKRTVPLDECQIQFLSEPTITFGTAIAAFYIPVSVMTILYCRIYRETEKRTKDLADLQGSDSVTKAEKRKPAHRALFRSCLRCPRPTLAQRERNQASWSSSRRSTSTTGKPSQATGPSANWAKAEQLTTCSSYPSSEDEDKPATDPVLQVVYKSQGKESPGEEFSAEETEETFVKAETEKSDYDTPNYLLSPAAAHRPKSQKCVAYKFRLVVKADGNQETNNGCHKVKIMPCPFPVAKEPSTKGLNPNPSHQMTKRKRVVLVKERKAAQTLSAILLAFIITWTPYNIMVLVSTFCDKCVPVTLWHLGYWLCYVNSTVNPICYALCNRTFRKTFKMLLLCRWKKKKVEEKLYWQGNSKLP
As to the kind of experiment: Displacement of [3H]-NMS from human muscarinic M5 receptor expressed in CHO-K1 cells by scintillation counting method. In kind it is cell-based. Put shortly: as §1

Assay [7] deals with T5, Muscarinic acetylcholine receptor M3 (Homo sapiens, UniProt P20309). As to the kind of experiment: Displacement of [3H]-NMS from human muscarinic M3 receptor expressed in CHO-K1 cells by scintillation counting method. It counts as cell-based. Put shortly: as §1
Assay [8] has as its target T2, Muscarinic acetylcholine receptor M2. As to the kind of experiment: Displacement of [3H]-QNB from human muscarinic M2 receptor expressed in stable CHO-K1 cells incubated for 120 mins by radioligand competition binding assay. In kind it is cell-based.
Assay [9] is described as follows: Selectivity ratio of Ki for muscarinic M3 receptor (unknown origin) expressed in mouse A9L cell membranes to Ki for rat heart muscarinic M2 receptor. In kind it is cell-based.
In assay [10] the target is T1, Muscarinic acetylcholine receptor M1. As to the kind of experiment: Displacement of [3H]-NMS from muscarinic M1 receptor (unknown origin) expressed in mouse A9L cells after 60 mins by scintillation counting method. It counts as cell-based.
For assay [11], the target named is T5, Muscarinic acetylcholine receptor M3. Description: Displacement of [3H]-NMS from muscarinic M3 receptor (unknown origin) expressed in mouse A9L cell membranes after 60 mins by scintillation counting method.
A short description of assay [12]: Displacement of [3H]-NMS from muscarinic M4 receptor in mouse/rat NG108-15 cells after 60 mins by scintillation counting method. It counts as cell-based.
Assay [13] addresses T6, Muscarinic acetylcholine receptor M2 (Rattus norvegicus, UniProt P10980).
T6 sequence (P10980 whole entry): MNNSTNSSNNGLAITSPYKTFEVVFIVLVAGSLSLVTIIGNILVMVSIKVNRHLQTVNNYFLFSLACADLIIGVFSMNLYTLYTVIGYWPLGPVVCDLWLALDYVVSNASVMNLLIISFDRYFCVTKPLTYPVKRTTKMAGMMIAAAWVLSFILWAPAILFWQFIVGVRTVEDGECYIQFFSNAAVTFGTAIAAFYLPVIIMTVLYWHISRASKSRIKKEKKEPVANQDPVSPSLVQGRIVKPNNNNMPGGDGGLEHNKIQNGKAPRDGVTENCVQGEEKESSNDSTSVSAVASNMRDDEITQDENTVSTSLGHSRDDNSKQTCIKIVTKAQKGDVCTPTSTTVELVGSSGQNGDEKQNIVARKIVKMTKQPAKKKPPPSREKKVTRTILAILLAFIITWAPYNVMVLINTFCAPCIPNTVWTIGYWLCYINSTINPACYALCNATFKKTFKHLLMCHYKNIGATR
Description: Displacement of [3H]-NMS from rat heart muscarinic M2 receptor after 60 mins by scintillation counting method.

A short description of assay [14]: Selectivity ratio of Ki for muscarinic M4 receptor in mouse/rat NG108-15 cells to Ki for rat heart muscarinic M2 receptor. In kind it is cell-based.
The nature of assay [15]: Selectivity ratio of Ki for muscarinic M1 receptor (unknown origin) expressed in mouse A9L cell membranes to Ki for rat heart muscarinic M2 receptor. In kind it is cell-based.

T5 sequence (P20309 whole entry): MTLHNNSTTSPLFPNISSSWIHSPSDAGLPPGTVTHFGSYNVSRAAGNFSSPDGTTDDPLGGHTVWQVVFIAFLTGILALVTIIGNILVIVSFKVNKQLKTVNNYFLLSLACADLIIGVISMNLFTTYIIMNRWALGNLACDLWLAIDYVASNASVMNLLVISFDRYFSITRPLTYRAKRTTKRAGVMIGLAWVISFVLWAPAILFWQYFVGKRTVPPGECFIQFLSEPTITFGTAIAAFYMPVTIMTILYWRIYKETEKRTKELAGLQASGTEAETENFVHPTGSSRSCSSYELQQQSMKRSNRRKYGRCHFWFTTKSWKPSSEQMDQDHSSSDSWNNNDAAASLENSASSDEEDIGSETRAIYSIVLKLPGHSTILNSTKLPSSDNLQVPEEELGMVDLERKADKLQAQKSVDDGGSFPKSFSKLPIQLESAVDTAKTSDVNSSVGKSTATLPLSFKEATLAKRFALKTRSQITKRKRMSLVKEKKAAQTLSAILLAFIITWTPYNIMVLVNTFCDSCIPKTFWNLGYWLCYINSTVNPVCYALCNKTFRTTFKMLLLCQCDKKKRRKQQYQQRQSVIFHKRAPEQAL
Muscarinic acetylcholine receptors; M2 & M3 (Homo sapiens), sequence (P20309 whole entry, looked up, one chain of several): as the sequence (P20309 whole entry) above

For the compound `CCCC(C)(C)C(=O)N(CC)CCCC1CCN(CC(=O)N2c3ccc(Cl)cc3C(=O)Nc3cccnc32)CC1`, the inhibition constant Ki in [1] is 1070 nM; in [3], 30.2 nM; in [4], 174 nM; in assay [6], 1450 nM; in assay [7] it was 776 nM. For the same compound, the Ratio Ki in [2] came out at 48; in assay [5], 26.

As for `Cc1ccccc1C(=O)N1CCC(N2CCC(Cc3ccc(S(=O)(=O)c4cccc(Cl)c4)cc3)CC2)CC1`, the Ratio Ki in assay [2] was 48; in assay [5] it was 172. The same compound showed a Ki in assay [8] of 2.69 nM.

In the case of `CCN(CC)CCCCC1CCN(CC(=O)N2c3ccccc3NC(=O)c3ccccc32)CC1`, the results for the Ratio Ki in assay [9], in [14] and in assay [15] were 37, 7 and 13, respectively. Also, the Ki is 3.98 nM in assay [10], 10 nM in [11] and 0.316 nM in [13]. In addition, the pKi in assay [12] is listed as 8.7.
